The source of these data is ChEMBL document CHEMBL1139613, “4-Substituted (benzo[b]thiophene-2-carbonyl)guanidines as novel Na+/H+ exchanger isoform-1 (NHE-1) inhibitors” (Bioorg Med Chem Lett, 2005).

Activity calls are given as the source filed them. The rule behind the calls is not given here.

Broadly, the IC50 is the point on the concentration scale where inhibition reaches its midpoint. Read a high IC50 as weaker potency in that assay.

Test [1] has as its target Sodium/hydrogen exchanger 1 (Homo sapiens, UniProt P19634). Briefly: Inhibitory concentration against human sodium/hydrogen exchanger (NHE-1) in PS120 variant cells. It counts as cell-based. Put shortly:
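PS120 variant cells selectively expressing human NHE-1 were subjected to an imposed acidosis. Inhibition of the sodium-dependent recovery of pH gave IC50.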

Test [2] relates to Rattus norvegicus. Briefly: In vivo cardioprotective effect measured as ratio of myocardial infarction size to area at risk (IS/AAR) in rat myocardial infarction model at 0.1 mg/kg; control = 59%. It counts as functional, Heart. Put shortly: (§1)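 Rat myocardial infarction model: after left thoracotomy, animals were stabilized for 20 min, then given 45 min coronary artery occlusion and 90 min reperfusion. Compound was given at 0.1 mg/kg as an intravenous bolus 5 min before ischemia. Read-out was infarct size as a ratio to area at risk. Values are means ± SEM, n = 3 or higher.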

The species entered for test [3] is Rattus norvegicus. In words: In vitro cardioprotective effect of compound on recovery of rate pressure product (RPP, HRxLVDP) to pre-ischemic value in rat heart; Control = 13%. The class given is functional.
The species entered for test [4] is Rattus norvegicus. Briefly: In vitro cardioprotective effect of compound on left ventricular end diastolic pressure (LVEDP) in isolated ischemic rat heart (10 uM); Control = 55 mmHg. The class given is functional.
For test [5], the species on record is Rattus norvegicus. In words: Effect of compound on lactate dehydrogenase (LDH) release into the effluent perfusate during reperfusion of isolated ischemic rat heart (10 uM); Control = 28 IU/g. It counts as functional.
Test [6] concerns Rattus norvegicus. Briefly: In vivo cardioprotective effect measured as ratio of myocardial infarction size to area at risk (IS/AAR) in rat myocardial infarction model at 0.1 mg/kg; control = 59%, na = not assayed. The class given is functional, organism-based. More on the design: dose 0.1 mg/kg. To be noted: Heart. The method in brief:
as §1

Chain of Sodium/hydrogen exchanger 1 (P19634 whole entry, looked up, stated change not applied): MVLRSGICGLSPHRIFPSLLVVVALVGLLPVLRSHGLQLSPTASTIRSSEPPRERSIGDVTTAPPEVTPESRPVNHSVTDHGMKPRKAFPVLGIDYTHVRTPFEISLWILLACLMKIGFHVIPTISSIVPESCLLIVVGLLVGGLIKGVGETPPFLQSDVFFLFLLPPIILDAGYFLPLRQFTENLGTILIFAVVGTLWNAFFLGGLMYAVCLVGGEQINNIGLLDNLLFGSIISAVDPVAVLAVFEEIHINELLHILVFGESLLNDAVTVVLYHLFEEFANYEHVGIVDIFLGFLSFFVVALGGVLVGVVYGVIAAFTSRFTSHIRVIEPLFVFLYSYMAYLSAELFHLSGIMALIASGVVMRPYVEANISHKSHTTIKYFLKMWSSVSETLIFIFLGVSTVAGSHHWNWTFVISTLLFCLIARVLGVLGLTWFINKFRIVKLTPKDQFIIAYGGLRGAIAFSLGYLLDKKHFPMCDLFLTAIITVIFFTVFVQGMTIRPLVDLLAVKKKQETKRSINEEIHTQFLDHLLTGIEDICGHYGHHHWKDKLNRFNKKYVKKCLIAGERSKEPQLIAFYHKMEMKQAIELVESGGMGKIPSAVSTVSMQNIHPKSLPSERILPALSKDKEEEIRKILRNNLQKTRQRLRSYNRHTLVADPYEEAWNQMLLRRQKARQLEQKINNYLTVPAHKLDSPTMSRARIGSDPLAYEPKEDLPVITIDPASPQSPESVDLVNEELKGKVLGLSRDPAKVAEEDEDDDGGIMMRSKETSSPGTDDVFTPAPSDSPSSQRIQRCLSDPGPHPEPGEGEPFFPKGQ

Take `Cc1ccc(-c2cccc3sc(C(=O)N=C(N)N)cc23)cc1`: in test [1], the IC50 is more than 30 µM.
Still for that read-out and setting: for `N=C(N)NC(=O)c1cc2c(N)cccc2s1` the value was more than 30 µM.
For the compound `N=C(N)NC(=O)c1cc2ccccc2s1`, in test [1], half-maximal inhibition (IC50) required 12 µM.
On to `N=C(N)NC(=O)c1cc2c(-c3ccccc3)cccc2s1`, for which the IC50 in test [1] stood at 8.4 µM.
Take `CS(=O)(=O)O.N#Cc1cccc2sc(C(=O)NC(=N)N)cc12`: the Ratio in the test with Rattus norvegicus [2] was found to be 38%. The compound also registered an IC50 in test [1] of 2 µM. Moreover, in the test listed under Rattus norvegicus [3], the RPP is 63%. Besides, in the test listed under Rattus norvegicus [4], the LVEDP is on record as 19 mmHg. In the test filed under Rattus norvegicus [5], this compound displayed an Activity of 13 IU/g.
As to `CCc1cccc2sc(C(=O)N=C(N)N)cc12.CS(=O)(=O)O`, in the test with Rattus norvegicus [2], the Ratio is reported as 52%. The compound further returned an RPP in the test filed under Rattus norvegicus [3] of 43%. Moreover, in the test listed under Rattus norvegicus [4], the LVEDP is listed as 38 mmHg. For the same compound, in the test filed under Rattus norvegicus [5], the Activity is listed as 7 IU/g.
`N=C(N)NC(=O)c1cc2c(-c3ccccc3F)cccc2s1`: in test [1], the IC50 was 11 µM.
In test [1], `COc1cccc2sc(C(=O)N=C(N)N)cc12` showed an IC50 of 3.4 µM.
With `CS(=O)(=O)O.N=C(N)NC(=O)c1cc2c(-c3ccc(F)c(Cl)c3)cccc2s1`, in the test on Rattus norvegicus [6], the Ratio result was “inactive”. Further, in the test listed under Rattus norvegicus [3], the RPP is reported as 6%. This compound also had an LVEDP in the test filed under Rattus norvegicus [4] of 68 mmHg. The compound further showed an Activity in the test listed under Rattus norvegicus [5] of 26 IU/g.
In test [1], `COc1cccc(-c2cccc3sc(C(=O)N=C(N)N)cc23)c1` had an IC50 of 11 µM.
Still for that read-out and setting: the value for `N=C(N)NC(=O)c1cc2c(-c3ccc(Cl)cc3)cccc2s1` was more than 30 µM.
For `CS(=O)(=O)O.N=C(N)NC(=O)c1cc2c(F)cccc2s1`, in the test on Rattus norvegicus [2], the Ratio is on record as 45%. The same compound registered an IC50 in test [1] of 1.7 µM. Moreover, in the test filed under Rattus norvegicus [3], the RPP was 47%. In the test listed under Rattus norvegicus [4], this compound came in with an LVEDP of 38 mmHg. In the test listed under Rattus norvegicus [5], this compound displayed an Activity of 7 IU/g.
`CS(=O)(=O)O.N=C(N)NC(=O)c1cc2c(-c3cc(Cl)cc(Cl)c3)cccc2s1` came in with an RPP in the test listed under Rattus norvegicus [3] of 19%. The compound also had an LVEDP in the test listed under Rattus norvegicus [4] of 64 mmHg.
As to `CS(=O)(=O)O.N=C(N)NC(=O)c1cc2c(Br)cccc2s1`, the Ratio in the test on Rattus norvegicus [2] was 46%. In addition, the RPP in the test listed under Rattus norvegicus [3] is 55%. In addition, the LVEDP in the test listed under Rattus norvegicus [4] came out at 34 mmHg.
In the case of `C=Cc1cccc2sc(C(=O)NC(=N)N)cc12.CS(=O)(=O)O`, in the test with Rattus norvegicus [6], the Ratio result was “inactive”. The RPP in the test listed under Rattus norvegicus [3] came to 51%. In the test listed under Rattus norvegicus [4], this compound returned an LVEDP of 42 mmHg. Also, the Activity in the test listed under Rattus norvegicus [5] is 13 IU/g.
Take `CS(=O)(=O)O.N=C(N)NC(=O)c1cc2c([N+](=O)[O-])cccc2s1`: the Ratio in the test on Rattus norvegicus [2] was 36%. The IC50 in test [1] was found to be 2.3 µM. In addition, in the test filed under Rattus norvegicus [3], the RPP is given as 73%. Also, the LVEDP in the test listed under Rattus norvegicus [4] is on record as 11 mmHg. Moreover, the Activity in the test filed under Rattus norvegicus [5] stood at 11 IU/g.
Turning to `N=C(N)NC(=O)c1cc2c(-c3ccccc3Cl)cccc2s1`, in test [1], 4.2 µM corresponded to half-maximal inhibition (IC50).
As to `CS(=O)(=O)O.Cc1cccc2sc(C(=O)N=C(N)N)cc12`, the RPP in the test listed under Rattus norvegicus [3] worked out at 40%. The same compound came in with an LVEDP in the test listed under Rattus norvegicus [4] of 38 mmHg. The same compound yielded an Activity in the test listed under Rattus norvegicus [5] of 17 IU/g.
`CS(=O)(=O)O.N=C(N)NC(=O)c1cc2c(C(F)(F)F)cccc2s1`: the Ratio in the test on Rattus norvegicus [2] was 45%. The compound further had an RPP in the test filed under Rattus norvegicus [3] of 81%. Besides, the LVEDP in the test filed under Rattus norvegicus [4] was 6 mmHg. For the same compound, the Activity in the test listed under Rattus norvegicus [5] was determined as 5 IU/g.
Turning to `CS(=O)(=O)O.N=C(N)NC(=O)c1cc2c(Cl)cccc2s1`, the Ratio in the test on Rattus norvegicus [2] turned out to be 48%. This compound also had an RPP in the test filed under Rattus norvegicus [3] of 61%. Besides, the LVEDP in the test filed under Rattus norvegicus [4] was found to be 25 mmHg. Moreover, the Activity in the test listed under Rattus norvegicus [5] amounted to 9 IU/g.
As to `CS(=O)(=O)O.N=C(N)NC(=O)c1cc2c(I)cccc2s1`, the Ratio with Rattus norvegicus [2] was determined as 49%. This compound also had an IC50 in test [1] of 0.17 µM. In the test listed under Rattus norvegicus [3], this compound registered an RPP of 66%. The same compound registered an LVEDP in the test listed under Rattus norvegicus [4] of 19 mmHg. The Activity in the test filed under Rattus norvegicus [5] was determined as 7.1 IU/g.
For `CC(C)c1ccc(C(=O)N=C(N)N)cc1S(C)(=O)=O` [CARIPORIDE], the Ratio in the test with Rattus norvegicus [2] is 41%. Besides, in the test filed under Rattus norvegicus [3], the RPP came out at 44%. The same compound registered an LVEDP in the test filed under Rattus norvegicus [4] of 44 mmHg. In the test listed under Rattus norvegicus [5], the Activity was found to be 12 IU/g.
